Here are results for 15 molecules from ChEMBL document CHEMBL2321842, “Rapid Determination of Ionization Constants (pK a) by UV Spectroscopy Using 96-Well Microtiter Plates” (ACS Med Chem Lett, 2013).

For orientation: pKa means the pH at which an ionisable group is half protonated. Low readings indicate a stronger acid or weaker base, high ones a weaker acid or stronger base.

The series is described as follows: Dissociation constant, pKa of the compound at pH 3 to 12 by UV spectroscopy. Type of series: physicochemical. In a few lines: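 UV-spectrophotometric titration in microplate wells. 10 mM DMSO stock diluted into buffers to 0.2 mM final (0.1 mM if spectra saturated), 2% v/v DMSO. Buffers: acetate, phosphate, borax, glycine/NaOH, pH 3–12.6, ionic strength 0.1 M (KCl), 30 °C. Spectra read at 2 nm resolution. Total absorbance difference at two analytical wavelengths fitted against pH by nonlinear regression. Mean of ≥3 independent runs ± SD.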
On to `CON1CCN/C1=N/c1ccc(CCc2ccc(/N=C3\NCCN3OC)cc2)cc1`, for which the pKa is 8.01. Consider `O=[N+]([O-])c1c[nH]cn1`, for which the pKa is 9.2.

Molecule `O=[N+]([O-])c1ccc(O)cc1` [P-NITROPHENOL] came in with a pKa of 6.87.

On to `Clc1cccc(Cl)c1N=C1NCCN1` [CLONIDINE], for which the pKa came out at 8.14. Molecule `CON1CCN/C1=N/c1ccc(C(=O)Nc2ccc(/N=C3\NCCN3OC)cc2)cc1` returned a pKa of 7.27. Take `N=C(N)Oc1ccc(Oc2ccc(OC(=N)N)cc2)cc1`: the pKa turned out to be 10.7.

For the molecule `CON1CCN/C1=N\c1ccc(NC(=O)Nc2ccc(/N=C3\NCCN3OC)cc2)cc1`, the pKa was 7.95. Regarding `O=C(Nc1ccc(NC2=NCCN2)cc1)Nc1ccc(NC2=NCCN2)cc1`, the pKa was 10.3. `c1cc(NC2=NCCN2)ccc1CCc1ccc(NC2=NCCN2)cc1` displayed a pKa of 10.7. Molecule `Cc1nc2ccccc2[nH]1` came in with a pKa of 6.22. Next, `CCON1CCN/C1=N/c1ccc(C(=O)Nc2ccc(/N=C3\NCCN3OCC)cc2)cc1`: 7.34; `CCON1CCN/C1=N\c1ccc(NC(=O)Nc2ccc(/N=C3\NCCN3OCC)cc2)cc1`: 8.27.

`ON1CCN/C1=N/c1ccc(CCc2ccc(/N=C3\NCCN3O)cc2)cc1` gave a pKa of 7.97. Regarding `O=C(Nc1ccc(/N=C2\NCCN2O)cc1)c1ccc(/N=C2/NCCN2O)cc1`, the pKa stood at 7.43. Next, `CCON1CCN/C1=N/c1ccc(CCc2ccc(/N=C3\NCCN3OCC)cc2)cc1`: 8.01.
